Where only a bound is given, the exact number is not on record here.

Two molecules from ChEMBL document CHEMBL1129275, “Synthesis and in vitro and in vivo characteristics of an iodinated analogue of the beta-adrenoceptor antagonist carazolol” (J Med Chem, 1996) can be followed below.

What all share (details): in vivo
The subject of data set [1] is Oryctolagus cuniculus. Description: Biodistribution pattern of [123I]- ligand was evaluated in intestine of anesthetized rabbit after Intravenous injection of 50 uCi after 2 hr. It is filed as ADME, organism-based. The gist of the method:
(§1)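 Male New Zealand white rabbits, 2.5–3.5 kg, anesthetized with 5 mg/kg xylazine plus 30 mg/kg ketamine im. Each received 50 uCi radioligand (specific activity > 5000 Ci/mmol) iv via ear vein. Animals were killed with 200 mg/kg pentobarbital im at the set time. Blood was drawn by intracardiac puncture and organs weighed. Gamma counting was decay-corrected, expressed as %ID x kg body weight/g tissue, mean ± SEM, n = 3/time point.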

Data set [2] relates to Oryctolagus cuniculus. Kind of data set: Biodistribution pattern of [123I]- ligand was evaluated in left atrial muscle of anesthetized rabbit after Intravenous injection of 50 uCi after 2 hr. In kind it is ADME, organism-based, Muscle tissue. The gist of the method:
as §1

Data set [3] deals with Oryctolagus cuniculus. Kind of data set: Biodistribution pattern of [123I]- ligand was evaluated in left ventricular muscle of anesthetized rabbit after Intravenous injection of 50 uCi after 2 hr. In kind it is ADME, organism-based, Muscle tissue. Summed up:
as §1

Data set [4] has as its system Oryctolagus cuniculus. Kind of data set: Biodistribution pattern of [123I]- ligand was evaluated in right atrial muscle of anesthetized rabbit after Intravenous injection of 50 uCi after 2 hr. In kind it is ADME, organism-based, Muscle tissue. Summed up:
(§2)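 Male New Zealand white rabbits (2.5–3.5 kg), anesthetized with xylazine 5 mg/kg plus ketamine 30 mg/kg im, given 50 µCi radioligand (specific activity >5000 Ci/mmol) iv via ear vein. Euthanized at set times by pentobarbital 200 mg/kg im, n = 3/time point. Organs removed and weighed, gamma-counted, decay/weight corrected; expressed as % ID x kg body weight/g tissue, mean ± SEM.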

For data set [5], the system named is Oryctolagus cuniculus. Kind of data set: Biodistribution pattern of [123I]- ligand was evaluated in right ventricular muscle of anesthetized rabbit after Intravenous injection of 50 uCi after 2 hr. In kind it is ADME, organism-based, Muscle tissue. Summed up: as §2
Data set [6] relates to Oryctolagus cuniculus. Description: Cerebral biodistribution pattern of [123I]- ligand was evaluated in striatum of anesthetized rabbit after Intravenous injection of 50 uCi after 2 hr. It is filed as ADME, organism-based. Summed up:
as §2

Data set [7] deals with Oryctolagus cuniculus. Kind of data set: Cerebral biodistribution pattern of [123I]- ligand was evaluated in thalamus of anesthetized rabbit after Intravenous injection of 50 uCi after 2 hr. In kind it is ADME, organism-based. Summed up: as §2
Data set [8] deals with Oryctolagus cuniculus. Kind of data set: Biodistribution pattern of [123I]- ligand was evaluated in muscle of anesthetized rabbit after Intravenous injection of 50 uCi after 2 hr. It is filed as ADME, organism-based, Muscle tissue. The gist of the method: as §1
The subject of data set [9] is Oryctolagus cuniculus. Kind of data set: Cerebral biodistribution pattern of [123I]- ligand was evaluated in frontal cortex of anesthetized rabbit after Intravenous injection of 50 uCi after 2 hr. It is filed as ADME, organism-based. Summed up:
as §2

The subject of data set [10] is Oryctolagus cuniculus. Description: Cerebral biodistribution pattern of [123I]- ligand was evaluated in hypothalamus of anesthetized rabbit after Intravenous injection of 50 uCi after 2 hr. In kind it is ADME, organism-based. The gist of the method: as §2
The test system of data set [11] is Oryctolagus cuniculus. Kind of data set: […] biodistribution pattern of [123I]- ligand was evaluated in kidney of anesthetized rabbit after Intravenous injection of 50 uCi after 2 hr. It is filed as ADME, organism-based. Summed up:
as §2

Data set [12] has as its system Oryctolagus cuniculus. Kind of data set: Cerebral biodistribution pattern of [123I]- ligand was evaluated in pituitary gland of anesthetized rabbit after Intravenous injection of 50 uCi after 2 hr. In kind it is ADME, organism-based. The gist of the method: as §2
The subject of data set [13] is Oryctolagus cuniculus. Description: Biodistribution pattern of [123I]- ligand was evaluated in blood of anesthetized rabbit after Intravenous injection of 50 uCi after 2 hr. It is filed as ADME, organism-based. Summed up: as §1
Data set [14] deals with Oryctolagus cuniculus. Description: Biodistribution pattern of [123I]- ligand was evaluated in fat of anesthetized rabbit after Intravenous injection of 50 uCi after 2 hr. In kind it is ADME, organism-based, Adipose tissue. Summed up:
as §1

Data set [15] deals with Oryctolagus cuniculus. Description: Biodistribution pattern of [123I]- ligand was evaluated in spleen of anesthetized rabbit after Intravenous injection of 50 uCi after 2 hr. In kind it is ADME, organism-based. Summed up: as §2
Data set [16] relates to Oryctolagus cuniculus. Kind of data set: Biodistribution pattern of [123I]- ligand was evaluated in liver of anesthetized rabbit after Intravenous injection of 50 uCi after 2 hr. In kind it is ADME, organism-based. Summed up: as §1
The test system of data set [17] is Oryctolagus cuniculus. Description: Biodistribution pattern of [123I]- ligand was evaluated in lung of anesthetized rabbit after Intravenous injection of 50 uCi after 2 hr. In kind it is ADME, organism-based. Summed up: as §1
In data set [18] the test system is Oryctolagus cuniculus. Kind of data set: Cerebral biodistribution pattern of [123I]- ligand was evaluated in cerebellum of anesthetized rabbit after Intravenous injection of 50 uCi after 2 hr. In kind it is ADME, organism-based. Summed up:
as §2

As to `CC(C)(C)NCC(O)COc1cccc2[nH]c(=O)[nH]c12` (stereo not given) [CGP-12177], the “ID x kg of body weight/g of tissue” value with Oryctolagus cuniculus [1] is recorded as 0.46%; in the data set with Oryctolagus cuniculus [2], less than 0.05%; in the data set with Oryctolagus cuniculus [3] it was less than 0.08%; in the data set on Oryctolagus cuniculus [4], less than 0.05%; in the data set with Oryctolagus cuniculus [5] it was less than 0.08%; in the data set on Oryctolagus cuniculus [6], 0.08%. The “ID x kg of body weight/g of tissue” value is on record as 0.06% with Oryctolagus cuniculus [7]; less than 0.03% in the data set with Oryctolagus cuniculus [8]; 0.1% in the data set on Oryctolagus cuniculus [9]; 0.06% in the data set on Oryctolagus cuniculus [10]; 0.09% with Oryctolagus cuniculus [11]; 0.07% in the data set with Oryctolagus cuniculus [12]. Further, the “ID x kg of body weight/g of tissue” value is recorded as 0.01% in the data set on Oryctolagus cuniculus [13]; 0.04% in the data set with Oryctolagus cuniculus [14]; 0.12% in the data set on Oryctolagus cuniculus [15]; 0.1% with Oryctolagus cuniculus [16]; less than 0.8% in the data set on Oryctolagus cuniculus [17]; 0.17% with Oryctolagus cuniculus [18].
In the case of `CC(C)NCC(O)COc1cccc2ccccc12` (stereo not given) [PROPRANOLOL], the “ID x kg of body weight/g of tissue” value with Oryctolagus cuniculus [1] was 0.29%; in the data set with Oryctolagus cuniculus [2], less than 0.07%; with Oryctolagus cuniculus [3] it was less than 0.09%; in the data set on Oryctolagus cuniculus [4] it was less than 0.07%; with Oryctolagus cuniculus [5], less than 0.09%; in the data set with Oryctolagus cuniculus [6], less than 0.04%. The “ID x kg of body weight/g of tissue” value in the data set with Oryctolagus cuniculus [7] is reported as 0.04%; in the data set on Oryctolagus cuniculus [8], less than 0.03%; with Oryctolagus cuniculus [9], less than 0.05%; in the data set on Oryctolagus cuniculus [10] it was 0.04%; with Oryctolagus cuniculus [11], 0.1%; in the data set with Oryctolagus cuniculus [12], 0.06%. In addition, the “ID x kg of body weight/g of tissue” value is given as 0.01% in the data set with Oryctolagus cuniculus [13]; 0.04% in the data set with Oryctolagus cuniculus [14]; 0.1% in the data set on Oryctolagus cuniculus [15]; 0.1% with Oryctolagus cuniculus [16]; less than 0.04% with Oryctolagus cuniculus [18].
